# Source: ChEMBL document CHEMBL4130468, “Furostane Series Asterosaponins and Other Unusual Steroid Oligoglycosides from the Tropical Starfish Pentaceraster regulus” (J Nat Prod, 2017)
# Calls of active or inactive are those of the source. The rule behind the calls is not given here.
# What was measured:
# RAW264.7 [1] = assay: Cytotoxicity against mouse RAW264.7 cells assessed as reduction in cell viability after 24 hrs by MTS assay; assay type: functional, cell-based; settings: RAW264.7, 24 h
# In short: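 RAW 264.7 murine macrophages (DMEM, 10% FBS, 37 °C, 5% CO2) seeded 6 × 10^3 cells/well and cultured 2 h. Medium then replaced with compound-containing medium (1.25−10.0 μM range), 24 h exposure. MTS reagent added, formazan read 2 h later at 492 nm with 690 nm background. IC50 reported; at least triplicate, mean ± SD.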
# RAW264.7 [2] = assay: Induction of ROS generation in mouse RAW264.7 cells at 5 uM after 24 hrs by H2DCFDA probe based fluorescence assay; assay type: functional, cell-based
# In short: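 Adhered RAW 264.7 macrophages (2 h, 37 °C, 5% CO2) exposed to compounds at 5 μM without LPS for 24 h, compared with untreated cells. 2,7-Dichlorodihydrofluorescein diacetate added (final 10 μM) for an additional 10 min at 37 °C. Dichlorofluorescein fluorescence measured at λex/λem 485/518 nm. At least triplicate.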
# RAW264.7 [3] = assay: Immunomodulatory activity in mouse RAW264.7 cells assessed as inhibition of LPS-induced ROS level at 5 uM after 24 hrs by H2DCFDA probe based fluorescence assay relative to control; assay type: functional; settings: RAW264.7, 24 h
# In short: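 RAW 264.7 macrophages allowed to adhere 2 h at 37 °C, 5% CO2, then given compounds (5 μM) co-incubated with E. coli serotype 055:B5 LPS (1.0 μg/mL) for 24 h. DCFH-DA then added (final 10 μM) for 10 min at 37 °C. Fluorescence read at 485/518 nm; % reduction of LPS-induced ROS. At least triplicate, mean ± SD.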
smiles,measurement,setting,value
CC(C)C(C)[C@H](O)[C@@H]1O[C@H]2C[C@H]3[C@@H]4C[C@H](O[C@@H]5O[C@H](C)[C@@H](O)[C@H](O[C@@H]6O[C@H](C)[C@@H](O[C@@H]7O[C@H](CO)[C@@H](O)[C@H](O)[C@H]7O[C@@H]7O[C@H](C)[C@H](O)[C@H](O)[C@H]7O)[C@H](O)[C@H]6O[C@@H]6O[C@H](C)[C@@H](O)[C@H](O)[C@H]6O)[C@H]5O)[C@H]5C[C@@H](OS(=O)(=O)O)CC[C@]5(C)C4=CC[C@]3(C)[C@H]2[C@@]1(C)O (stereo partly specified),IC50,RAW264.7 [1],1.25 to 10 µM
same,Activity,RAW264.7 [2],inactive
CC(C)=CC[C@H](O)[C@](C)(O)[C@H]1CC[C@H]2[C@@H]3C[C@H](O[C@@H]4O[C@H](C)[C@@H](O)[C@H](O[C@@H]5OC[C@@H](O[C@@H]6O[C@H](C)[C@@H](O)[C@H](O)[C@H]6O[C@@H]6O[C@H](C)[C@H](O)[C@H](O)[C@H]6O)[C@H](O)[C@H]5O[C@@H]5O[C@H](C)[C@@H](O)[C@H](O)[C@H]5O)[C@H]4O)[C@H]4C[C@@H](OS(=O)(=O)O)CC[C@]4(C)C3=CC[C@]12C,Activity,RAW264.7 [2],inactive
CC(=O)[C@H]1CC[C@H]2[C@@H]3C[C@H](O[C@@H]4O[C@H](C)[C@@H](O)[C@H](O[C@@H]5OC[C@@H](O[C@@H]6O[C@H](CO)[C@H](O)[C@H](O)[C@H]6O[C@@H]6O[C@H](C)[C@H](O)[C@H](O)[C@H]6O)[C@H](O)[C@H]5O[C@@H]5O[C@H](C)[C@@H](O)[C@H](O)[C@H]5O)[C@H]4O)[C@H]4C[C@@H](OS(=O)(=O)O)CC[C@]4(C)C3=CC[C@]12C,IC50,RAW264.7 [1],1.25 to 10 µM
same,Activity,RAW264.7 [2],inactive
C[C@H]1O[C@@H](O[C@H]2[C@H](O[C@@H]3CO[C@@H](O[C@@H]4[C@@H](O)[C@H](O[C@H]5C[C@@H]6C(=CC[C@@]7(C)[C@H]6CC[C@@H]7[C@@](C)(O)C(=O)/C=C/C(C)(C)O)[C@@]6(C)CC[C@H](OS(=O)(=O)O)C[C@H]56)O[C@H](C)[C@H]4O)[C@H](O[C@@H]4O[C@H](C)[C@@H](O)[C@H](O)[C@H]4O)[C@H]3O)O[C@H](C)[C@@H](O)[C@@H]2O)[C@H](O)[C@@H](O)[C@H]1O,IC50,RAW264.7 [1],1.25 to 10 µM
same,Activity,RAW264.7 [2],inactive
CC(C)CC[C@H](O)[C@](C)(O)[C@H]1CC[C@H]2[C@@H]3C[C@H](O[C@@H]4O[C@H](C)[C@@H](O)[C@H](O[C@@H]5OC[C@@H](O[C@@H]6O[C@H](C)[C@@H](O)[C@H](O)[C@H]6O[C@@H]6O[C@H](C)[C@H](O)[C@H](O)[C@H]6O)[C@H](O)[C@H]5O[C@@H]5O[C@H](C)[C@@H](O)[C@H](O)[C@H]5O)[C@H]4O)[C@H]4C[C@@H](OS(=O)(=O)O)CC[C@]4(C)C3=CC[C@]12C,IC50,RAW264.7 [1],1.25 to 10 µM
same,Activity,RAW264.7 [2],inactive
same,inhibition at 5 µM,RAW264.7 [3],28%
CC(C)CC(=O)C[C@](C)(O)[C@H]1CC[C@H]2[C@@H]3C[C@H](O[C@@H]4O[C@H](C)[C@@H](O)[C@H](O[C@@H]5OC[C@@H](O[C@@H]6O[C@H](CO)[C@@H](O)[C@H](O)[C@H]6O[C@@H]6O[C@H](C)[C@H](O)[C@H](O)[C@H]6O)[C@H](O)[C@H]5O[C@@H]5O[C@H](C)[C@@H](O)[C@H](O)[C@H]5O)[C@H]4O)[C@H]4C[C@@H](OS(=O)(=O)O)CC[C@]4(C)C3=CC[C@@]21C,Activity,RAW264.7 [2],inactive
CC(=O)[C@H]1CC[C@H]2[C@@H]3C[C@H](O[C@@H]4O[C@H](C)[C@@H](O)[C@H](O[C@@H]5OC[C@@H](O[C@@H]6O[C@H](C)[C@@H](O)[C@H](O)[C@H]6O[C@@H]6O[C@H](C)[C@H](O)[C@H](O)[C@H]6O)[C@H](O)[C@H]5O[C@@H]5O[C@H](C)[C@@H](O)[C@H](O)[C@H]5O)[C@H]4O)[C@H]4C[C@@H](OS(=O)(=O)O)CC[C@]4(C)C3=CC[C@]12C,IC50,RAW264.7 [1],1.25 to 10 µM
same,Activity,RAW264.7 [2],inactive
CCC(C)[C@H](O)[C@@H]1O[C@H]2C[C@H]3[C@@H]4C[C@H](O[C@@H]5O[C@H](C)[C@@H](O)[C@H](O[C@@H]6O[C@H](C)[C@@H](O[C@@H]7O[C@H](CO)[C@@H](O)[C@H](O)[C@H]7O[C@@H]7O[C@H](C)[C@H](O)[C@H](O)[C@H]7O)[C@H](O)[C@H]6O[C@@H]6O[C@H](C)[C@@H](O)[C@H](O)[C@H]6O)[C@H]5O)[C@H]5C[C@@H](OS(=O)(=O)O)CC[C@]5(C)C4=CC[C@]3(C)[C@H]2[C@@]1(C)O (stereo partly specified),Activity,RAW264.7 [2],inactive
same,inhibition at 5 µM,RAW264.7 [3],40%
CC(C)CC(=O)C[C@](C)(O)[C@H]1CC[C@H]2[C@@H]3C[C@H](O[C@@H]4O[C@H](C)[C@@H](O)[C@H](O[C@@H]5OC[C@@H](O[C@@H]6O[C@H](CO)[C@H](O)[C@H](O)[C@H]6O[C@@H]6O[C@H](C)[C@H](O)[C@H](O)[C@H]6O)[C@H](O)[C@H]5O[C@@H]5O[C@H](C)[C@@H](O)[C@H](O)[C@H]5O)[C@H]4O)[C@H]4C[C@@H](OS(=O)(=O)O)CC[C@]4(C)C3=CC[C@@]21C,IC50,RAW264.7 [1],7 µM
same,Activity,RAW264.7 [2],inactive
CC(C)[C@H](C)[C@@H]1O[C@H]1[C@](C)(O)[C@H]1[C@@H](O)C[C@H]2[C@@H]3C[C@H](O[C@@H]4O[C@H](C)[C@@H](O)[C@H](O[C@@H]5O[C@H](C)[C@@H](O[C@@H]6O[C@H](CO)[C@@H](O)[C@H](O)[C@H]6O[C@@H]6O[C@H](C)[C@H](O)[C@H](O)[C@H]6O)[C@H](O)[C@H]5O[C@@H]5O[C@H](C)[C@@H](O)[C@H](O)[C@H]5O)[C@H]4O)[C@H]4C[C@@H](OS(=O)(=O)O)CC[C@]4(C)C3=CC[C@]12C,IC50,RAW264.7 [1],6.4 µM
same,Activity,RAW264.7 [2],inactive
CC(C)CCC(=O)[C@](C)(O)[C@H]1CC[C@H]2[C@@H]3C[C@H](O[C@@H]4O[C@H](C)[C@@H](O)[C@H](O[C@@H]5OC[C@@H](O[C@@H]6O[C@H](C)[C@@H](O)[C@H](O)[C@H]6O[C@@H]6O[C@H](C)[C@H](O)[C@H](O)[C@H]6O)[C@H](O)[C@H]5O[C@@H]5O[C@H](C)[C@@H](O)[C@H](O)[C@H]5O)[C@H]4O)[C@H]4C[C@@H](OS(=O)(=O)O)CC[C@]4(C)C3=CC[C@@]21C,Activity,RAW264.7 [2],inactive
same,inhibition at 5 µM,RAW264.7 [3],55%
